According to ChEMBL document CHEMBL6134787, “Fexinidazole optimization: enhancing anti-leishmanial profile, metabolic stability and hERG safety” (RSC Med Chem, 2024):

How the values were obtained:
[1] = Metabolic stability in rat liver S9 fraction assessed as compound remaining at 20 uM measured after 32 mins in presence of NADP and GSH by HPLC analysis; type: ADME, subcellular; settings: read-out: Stability
Outline: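 Rat liver S9 (final 4 mg/mL) in 50 mM phosphate pH 7.4 with NADPH-regenerating system (0.3 mM NADP+, 5.3 mM glucose-6-phosphate, G6PDH), 10 mM MgCl2 and 5 mM EDTA. Pre-warmed 10 min at 37 °C, then 20 μM compound and 5.5 μM GSH added. Samples taken at 0, 16 and 32 min were quenched in ice-cold acetonitrile. HPLC (254/280 nm) peak area was expressed relative to 0 min.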

Leishmania donovani [2] = assay: Antileishmanial activity against miltefosine resistant Leishmania donovani HU3MILR40 promastigotes […] assessed as inhibition of parasite growth incubated for 72 hrs by automatic microtiter plate reader analysis; type: functional, organism-based
Outline: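 Promastigote (free parasite) assay: Schneider's Drosophila medium with 4 mM glutamine, 25 μg mL−1 gentamicin, 10% heat-inactivated FBS, pH 6.9, 27 °C. 1.5 × 10^5 promastigotes per well exposed to a concentration series for 72 h at 27 °C.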

[3] = Hepatotoxicity against mouse TAMH cells assessed as cell viability at 7.8 to 125 uM incubated for 24 to 48 hrs by MTT assay; type: toxicity, cell-based; settings: dose lower 7.8 µM, time lower 24 hrs, dose upper 125 µM, time upper 48 hrs, read-out: Activity
Outline: (§1)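 TAMH mouse liver cells in FCS-free DMEM/F12 with 5% PANEXIN NTA, 10 mM nicotinamide and gentamicin. Seeded at 20 000/well and attached 24 h at 37 °C, 5% CO2. DMSO-diluted compounds were applied for 24 or 48 h. MTT was added for 4 h, formazan dissolved in DMSO and A570 read. Viability was background-corrected and expressed relative to DMSO controls; mean ± SD, ≥3 experiments.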

[4] = Metabolic stability in rat liver microsome assessed as compound remaining at 20 uM measured after 32 mins in presence of NADP and GSH by HPLC analysis; type: ADME; settings: liver microsomes, read-out: Stability
Outline: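 Rat liver microsomes (final 2 mg/mL) in 50 mM phosphate pH 7.4 with 0.3 mM NADP+, 5.3 mM glucose-6-phosphate, G6PDH, 10 mM MgCl2 and 5 mM EDTA. 20 μM compound added at 37 °C. Aliquots at 0, 16 and 32 min were quenched in ice-cold acetonitrile and centrifuged. HPLC peak area at 254/280 nm was expressed relative to 0 min.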

[5] = Cytotoxicity against mouse L929 cells assessed as inhibition of cell growth incubated for 72 hrs by MTS assay; type: toxicity, cell-based
Outline: (§2)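 Cells in DMEM + 10% heat-inactivated FBS with penicillin/streptomycin at 37 °C, 5% CO2. They were seeded at 1 × 10^4/well and incubated with a concentration series for 72 h at 37 °C. Viability was read by MTS/PMS assay at 490 nm and IC50 derived.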

[6] = biological target: T1, Voltage-gated inwardly rectifying potassium channel KCNH2 (Homo sapiens, UniProt Q12809); assay: Inhibition of human ERG stably overexpressed in HEK293 cells incubated for 30 mins by FLIPR assay; type: toxicity, cell-based; settings: for IC25: human, hek293, 0.5 h, time 30 min
hERG (KCNH2) [7] = biological target: T2, hERG (KCNH2) (Homo sapiens, UniProt Q12809); assay: (§3) Inhibition of human ERG stably overexpressed in HEK293 cells at 100 uM incubated for 30 mins by FLIPR assay; type: toxicity, cell-based; settings: HEK293 cells stably overexpressing hERG
Outline: (§4)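 HEK-293 cells stably expressing hERG, seeded at 60 000/well and grown 24 h. Compounds were added in DMSO (final 0.5%) and incubated 30 min in the dark. After 20 s baseline, Tl+ stimulus (3 mM) was added and fluorescence (ex 485/em 535 nm) recorded for 2.5 min.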

Leishmania donovani [8] = assay: Antileishmanial activity against wild type Leishmania donovani HU3 promastigotes […] assessed as inhibition of parasite growth incubated for 72 hrs by automatic microtiter plate reader analysis; type: functional, organism-based
Leishmania amazonensis [9] = assay: Antileishmanial activity against wild type Leishmania amazonensis LV78 promastigotes […] assessed as inhibition of parasite growth incubated for 72 hrs by automatic microtiter plate reader analysis; type: functional, organism-based
Outline: (§5)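 Promastigotes were grown in Schneider's medium (4 mM glutamine, gentamicin, 10% heat-inactivated FBS, pH 6.9, 27 °C). Cells were seeded at 1.5 × 10^5/well and exposed to a concentration series for 72 h at 27 °C.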

Leishmania major = assay: Antileishmanial activity against wild type Leishmania major FV1 promastigotes […] assessed as inhibition of parasite growth incubated for 72 hrs by automatic microtiter plate reader analysis; type: functional, organism-based; outline: as §5
Leishmania braziliensis [10] = assay: Antileishmanial activity against wild type Leishmania braziliensis UA847 promastigotes […] assessed as inhibition of parasite growth incubated for 72 hrs by automatic microtiter plate reader analysis; type: functional, organism-based; outline: as §5
RAW264.7 = assay: Cytotoxicity against mouse RAW264.7 cells assessed as inhibition of cell growth incubated for 72 hrs by MTS assay; type: functional, cell-based; settings: RAW264.7, 72 h; outline: as §2
[11] = Hepatotoxicity against human HepG2 cells assessed as cell viability at 62.5 uM incubated for 48 hrs by MTT assay; type: toxicity, cell-based; settings: read-out: Activity
Outline: (§6)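 HEP-G2 cells in RPMI 1640 + 10% heat-inactivated FBS, penicillin/streptomycin. Seeded at 15 000/well and attached 24 h at 37 °C, 5% CO2. Compounds were serially diluted in DMSO, with 24 or 48 h exposure. MTT (2.5 mg/mL solution) was added for 4 h, formazan dissolved in DMSO and A570 read. Viability was background-corrected against DMSO-treated cell controls; mean ± SD, ≥3 experiments.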

hERG (KCNH2) [12] = biological target: T2, hERG (KCNH2); assay: Inhibition of human ERG stably overexpressed in HEK293 cells assessed as remaining activity at 6 uM incubated for 30 mins by FLIPR assay; type: toxicity, cell-based; settings: HEK293 cells stably overexpressing hERG, read-out: Activity; outline: as §4
[13] = Hepatotoxicity against mouse TAMH cells assessed as cell viability at 62.5 uM incubated for 48 hrs by MTT assay; type: toxicity, cell-based; settings: read-out: Activity; outline: as §1
[14] = Cytotoxicity against mouse peritoneal macrophage assessed as inhibition of cell growth incubated for 72 hrs by giemsa staining based analysis; type: toxicity; settings: peritoneal macrophages
Leishmania amazonensis [15] = assay: Antileishmanial activity against wild type Leishmania amazonensis LV78 amastigotes infected in mouse peritoneal macrophage assessed as inhibition of parasite growth incubated for 72 hrs by giemsa staining based analysis; type: functional, organism-based
Outline: (§7)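 Mouse peritoneal macrophages (1 × 10^5/well on coverslips, DMEM + 10% heat-inactivated FBS, penicillin/streptomycin) adhered overnight at 37 °C, 5% CO2. They were infected overnight with late-log promastigotes at a 20:1 parasite:macrophage ratio. Cells were then treated with compound for 72 h at 37 °C and Giemsa-stained. Amastigotes per 100 macrophages were counted to derive IC50; mean ± SD of 3–4 independent experiments.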

hERG (KCNH2) [16] = biological target: T2, hERG (KCNH2); assay: Inhibition of human ERG stably overexpressed in HEK293 cells assessed as remaining activity at 25 uM incubated for 30 mins by FLIPR assay; type: toxicity, cell-based; settings: HEK293 cells stably overexpressing hERG, read-out: Activity; outline: as §4
Leishmania braziliensis [17] = assay: Antileishmanial activity against wild type Leishmania braziliensis UA847 amastigotes infected in mouse peritoneal macrophage assessed as inhibition of parasite growth incubated for 72 hrs by giemsa staining based analysis; type: functional, organism-based; outline: as §7
Leishmania donovani [18] = assay: Antileishmanial activity against miltefosine resistant Leishmania donovani HU3MILR40 amastigotes infected in mouse peritoneal macrophage assessed as inhibition of parasite growth incubated for 72 hrs by giemsa staining based analysis; type: functional, organism-based
Outline: (§8)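 Mouse peritoneal macrophages in DMEM + 10% heat-inactivated FBS, penicillin/streptomycin; 1 × 10^5 cells per well on coverslips, adhered overnight at 37 °C, 5% CO2, non-adherent cells washed off. Infected overnight with late-log promastigotes at parasite:macrophage 40:1. Compound exposure 72 h at 37 °C; Giemsa stain, amastigotes per 100 macrophages counted, IC50 derived; means ± SD of 3–4 independent experiments.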

Leishmania donovani [19] = assay: Antileishmanial activity against wild type Leishmania donovani HU3 amastigotes infected in mouse peritoneal macrophage assessed as inhibition of parasite growth incubated for 72 hrs by giemsa staining based analysis; type: functional, organism-based; outline: as §8
[20] = Metabolic stability in rat liver microsome assessed as drug metabolism measured up to 32 mins in absence of inhibitor by HPLC analysis relative to control; settings: liver microsomes, without inhibitor
[21] = Metabolic stability in rat liver microsome assessed as parent compound remaining at 50 degreeC measured after 32 mins after heat treatment by HPLC; settings: liver microsomes, heat-treated
[22] = Hepatotoxicity against mouse TAMH cells assessed as cell viability at 125 uM incubated for 48 hrs by MTT assay; type: toxicity, cell-based; outline: as §1
[23] = biological target: T1, Voltage-gated inwardly rectifying potassium channel KCNH2; assay: as §3; type: toxicity, cell-based; settings: hek293, 0.5 h, 100 µM; outline: as §4
[24] = Hepatotoxicity against human HepG2 cells assessed as cell viability at 125 uM incubated for 48 hrs by MTT assay; type: toxicity, cell-based; settings: hepg2, 48 h, 125 µM; outline: as §6
[25] = Metabolic stability in rat liver microsome assessed as parent compound remaining at 50 degreeC measured after 16 mins after heat treatment by HPLC analysis; settings: liver microsomes, heat-treated

T1 sequence (Q12809 whole entry): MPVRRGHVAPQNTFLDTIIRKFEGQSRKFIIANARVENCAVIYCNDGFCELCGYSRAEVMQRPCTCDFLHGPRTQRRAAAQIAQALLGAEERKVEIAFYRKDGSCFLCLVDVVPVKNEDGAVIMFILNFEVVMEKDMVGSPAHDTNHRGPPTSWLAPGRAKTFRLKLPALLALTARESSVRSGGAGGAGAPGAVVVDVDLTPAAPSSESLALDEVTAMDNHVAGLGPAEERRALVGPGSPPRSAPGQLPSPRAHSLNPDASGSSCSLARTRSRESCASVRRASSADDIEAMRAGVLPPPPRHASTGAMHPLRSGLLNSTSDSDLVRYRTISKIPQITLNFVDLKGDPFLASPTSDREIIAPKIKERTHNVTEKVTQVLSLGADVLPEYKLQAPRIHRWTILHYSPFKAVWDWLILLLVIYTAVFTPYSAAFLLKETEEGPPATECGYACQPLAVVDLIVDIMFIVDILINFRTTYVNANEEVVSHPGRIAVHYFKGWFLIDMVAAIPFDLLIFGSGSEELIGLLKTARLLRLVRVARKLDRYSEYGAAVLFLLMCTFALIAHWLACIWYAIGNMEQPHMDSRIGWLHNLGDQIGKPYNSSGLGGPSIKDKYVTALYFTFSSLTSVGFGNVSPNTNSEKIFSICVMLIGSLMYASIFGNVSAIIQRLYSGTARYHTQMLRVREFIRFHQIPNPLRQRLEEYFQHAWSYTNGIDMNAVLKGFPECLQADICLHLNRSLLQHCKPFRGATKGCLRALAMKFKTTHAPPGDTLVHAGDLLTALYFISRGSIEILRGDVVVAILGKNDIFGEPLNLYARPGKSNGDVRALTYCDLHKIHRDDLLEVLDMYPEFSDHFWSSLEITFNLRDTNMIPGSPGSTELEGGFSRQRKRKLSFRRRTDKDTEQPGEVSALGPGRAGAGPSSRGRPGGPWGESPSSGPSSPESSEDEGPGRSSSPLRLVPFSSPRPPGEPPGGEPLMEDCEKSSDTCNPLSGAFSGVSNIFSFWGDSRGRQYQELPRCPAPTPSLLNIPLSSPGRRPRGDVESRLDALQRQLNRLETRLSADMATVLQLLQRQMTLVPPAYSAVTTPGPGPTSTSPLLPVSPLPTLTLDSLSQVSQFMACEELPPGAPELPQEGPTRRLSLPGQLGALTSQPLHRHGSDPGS
T2 sequence (Q12809 whole entry): as above

| SMILES | remaining at 32 min, 20 µM [1] [%] | IC50 (Leishmania donovani [2]) [µM] | viability at up to 125 µM [3] [%] | remaining at 32 min, 20 µM [4] [%] | IC50 at 72 h [5] [µM] | IC25 [6] [µM] | IC50 (Leishmania donovani [8]) [µM] | IC50 (Leishmania amazonensis [9]) [µM] | IC50 (Leishmania major) [µM] | IC50 (Leishmania braziliensis [10]) [µM] | IC50 (RAW264.7) [µM] | IC50 at 72 h [14] [µM] | IC50 (Leishmania amazonensis [15]) [µM] | IC50 (Leishmania braziliensis [17]) [µM] | IC50 (Leishmania donovani [18]) [µM] | IC50 (Leishmania donovani [19]) [µM] | metabolised at 32 min [20] [%] | further results |
| --- | --- | --- | --- | --- | --- | --- | --- | --- | --- | --- | --- | --- | --- | --- | --- | --- | --- | --- |
| CSc1ccc(CCc2ncc([N+](=O)[O-])n2CCO)cc1 | 76.8 | > 20 | > 50 | 20.5 | > 100 | 6 | > 20 | > 20 | > 20 | > 20 | > 100 |  |  |  |  |  |  | inhibition at 0.5 h, 100 µM (hERG (KCNH2) [7]): 100% |
| CSc1ccc(OCc2ncc([N+](=O)[O-])n2C)cc1 [FEXINIDAZOLE] | 73.4 | 5.5 |  | 0 | > 100 | 8.6 | 3.3 | 7 | 1.9 | 3.9 | > 100 | > 82 | > 10 | > 10 | > 10 | > 10 | 100 | viability at 48 h, 62.5 µM [11]: 95%; activity at 0.5 h, 6 µM (hERG (KCNH2) [12]): 78%; viability at 48 h, 62.5 µM [13]: 90%; IC50 [6]: ~10.7 µM; activity at 0.5 h, 25 µM (hERG (KCNH2) [16]): 34%; remaining at 32 min [21]: 11% |
| Cn1c([N+](=O)[O-])cnc1COc1ccc([S+](C)[O-])cc1 (stereo unspecified) [FEXINIDAZOLE SULFOXIDE] | 100 | 4.3 | > 50 | 100 | > 100 | > 100 | 3.4 | 7.8 | 1.4 | 4.3 | > 100 |  |  |  |  |  |  | Activity [22]: Non-toxic; inhibition (INH) [23]: Not_active; Activity [24]: Non-toxic |
| CCc1ccc(OCc2ncc([N+](=O)[O-])n2C)cc1 | 96.4 | 5.3 | > 50 | 0 | 71.8 | 14.9 | 5 | 4.5 | 1.4 | 3.9 | > 68.5 | > 100 | > 10 | > 10 | > 10 | > 10 | 100 | remaining at 16 min [25]: 16% |
